One series concerns Streptococcus pneumoniae. Nature of the series: Antibacterial activity against Streptococcus pneumoniae at 100 ug/ml after 16 to 20 hrs by broth microdilution method. In kind it is functional, organism-based.
In a further series the test system is Escherichia coli. Nature of the series: Antibacterial activity against Escherichia coli at 100 ug/ml after 16 to 20 hrs by broth microdilution method. In kind it is functional, organism-based. (Broth dilution looks for growth in wells or tubes with falling amounts of substance.)
For the next series, the system named is Pseudomonas aeruginosa. Put plainly: Antibacterial activity against Pseudomonas aeruginosa at 100 ug/ml after 16 to 20 hrs by broth microdilution method. In kind it is functional, organism-based.
In the next series the test system is Bacillus subtilis. Nature of the series: Antibacterial activity against Bacillus subtilis at 100 ug/ml after 16 to 20 hrs by broth microdilution method. In kind it is functional, organism-based.
Series [1] concerns Enterococcus faecalis. Put plainly: Antibacterial activity against Enterococcus faecalis after 16 to 20 hrs by broth microdilution method. In kind it is functional. Summed up: (§1)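 Broth microdilution MIC. Exponentially growing bacteria diluted in sterile liquid medium to a final inoculum of 1 × 10⁴ CFU/mL, cultured with serial compound dilutions for 16-20 h. MIC taken as the lowest inhibitory concentration.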

The test system of series [2] is Staphylococcus aureus. Nature of the series: Antibacterial activity against Staphylococcus aureus after 16 to 20 hrs by broth microdilution method. In kind it is functional. Summed up: as §1
Series [3] has as its system Streptococcus pyogenes. Nature of the series: Antibacterial activity against Streptococcus pyogenes after 16 to 20 hrs by broth microdilution method. In kind it is functional. Put shortly: as §1
The test system of series [4] is Listeria monocytogenes. Put plainly: Antibacterial activity against Listeria monocytogenes after 16 to 20 hrs by broth microdilution method. In kind it is functional. Put shortly:
as §1

Series [5] concerns Staphylococcus epidermidis. Put plainly: Antibacterial activity against Staphylococcus epidermidis after 16 to 20 hrs by broth microdilution method. In kind it is functional. Put shortly:
as §1

The next series deals with Proteus vulgaris. Nature of the series: Antibacterial activity against Proteus vulgaris at 100 ug/ml after 16 to 20 hrs by broth microdilution method. In kind it is functional, organism-based.
A further series deals with Salmonella typhimurium. Nature of the series: Antibacterial activity against Salmonella Typhimurium at 100 ug/ml after 16 to 20 hrs by broth microdilution method. To be noted: Salmonella enterica subsp. enterica serovar Typhimurium. In kind it is functional, organism-based.
In series [6] the test system is Mycobacterium tuberculosis. Nature of the series: Antitubercular activity against Mycobacterium tuberculosis H37Ra infected in BALB/c mouse assessed as reduction of CFU counts in liver at 50 mg/kg, ip administered 5 days after infection for 25 days measured after 3 days last dose. In kind it is functional, organism-based. Also on record: dose 50 mg/kg. Summed up: (§2)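 Female BALB/c mice, 5–6 weeks old, were infected iv via the tail vein with about 2.5 × 10⁵ CFU of H37Ra in PBS, 5 per group. From day 5, drug was given ip at 50 mg/kg, 5 days/week, for 25 treatment days, in 10% DMSO–saline or poly(ethylene glycol) methyl ether. Controls received diluent only. Three days after the last dose, lung, liver and spleen homogenates were plated on 7H11 agar at 37 °C for up to 4 weeks. Colony counts were done blinded.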

Series [7] can be described thus: Cytotoxicity against human HuH7 cells assessed as cell viability at > 200 ug/ml after 2 days by [3H]thymidine incorporation assay. In kind it is cell-based. The note with it: huh-7, 48 h.
In series [8] the test system is Mycobacterium tuberculosis. Put plainly: Antitubercular activity against Mycobacterium tuberculosis H37Ra at 50 ug/ml after 6 days by microplate alamar blue assay. In kind it is functional. To be noted: 144 h. Put shortly:
(§3)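 MABA run in 7H9GC medium, with drug diluted from DMSO stocks made at 100× the highest final concentration. Final levels were 100, 50, 10, 5, 2.5 and 1 μg/mL in triplicate, and the experiment was done three times. Inoculum was 2.5 × 10⁵ CFU/mL final. Alamar Blue plus Tween-80 was added once bacteria-only control wells turned pink, from day 6 on, and plates were read visually and by fluorescence after 24 h. Visual MIC is the lowest concentration preventing the blue-to-pink change. Mean percent inhibition was taken relative to bacteria-only and medium-only wells.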
In general terms: Alamar Blue is a resazurin reagent that responds to reducing activity.

The subject of series [9] is Staphylococcus aureus. Put plainly: Antibacterial activity against Staphylococcus aureus at 100 ug/ml after 16 to 20 hrs by broth microdilution method. In kind it is functional, organism-based.
Series [10] relates to Streptococcus pyogenes. Put plainly: Antibacterial activity against Streptococcus pyogenes at 100 ug/ml after 16 to 20 hrs by broth microdilution method. In kind it is functional, organism-based.
Series [11] deals with Mycobacterium tuberculosis. Put plainly: Antitubercular activity against Mycobacterium tuberculosis H37Ra at 10 ug/ml after 6 days by microplate alamar blue assay. In kind it is functional. The note with it: 144 h. Summed up:
as §3

Series [12] can be described thus: Cytotoxicity against human HuH7 cells assessed as cell viability at 200 ug/ml after 2 days by XTT assay. The note with it: huh-7, 48 h. In kind it is cell-based. Summed up: (§4)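 Huh-7 cells seeded at 1 × 10⁵ cells/well and left to attach 6-8 h. Medium then replaced with compound at 200, 100, 50, 10 or 1 μg/mL, with a DMSO control, and incubated 2 days at 37 °C. Viability by XTT, absorbance read at 450-500 nm.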
On the technique in general: Tetrazolium assays rely on reduction of a dye to a coloured formazan, in cell work by metabolically active cells.

Series [13] deals with Mycobacterium tuberculosis. Put plainly: Antitubercular activity against Mycobacterium tuberculosis H37Ra infected in BALB/c mouse assessed as reduction of CFU counts in spleen at 50 mg/kg, ip administered 5 days after infection for 25 days measured after 3 days last dose. Further details: dose 50 mg/kg. In kind it is functional, organism-based. Summed up:
as §2

Series [14] has as its system Enterococcus faecalis. Put plainly: Antibacterial activity against Enterococcus faecalis at 100 ug/ml after 16 to 20 hrs by broth microdilution method. In kind it is functional, organism-based.
The subject of another series is Mus musculus. Put plainly: Toxicity in Mycobacterium tuberculosis H37Ra infected in BALB/c mouse assessed as adverse effect at 50 mg/kg, ip administered 5 days after infection for 25 days. In kind it is organism-based. Further details: dose 50 mg/kg, route intraperitoneal. To be noted: in vivo. Summed up:
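BALB/c mice infected with H37Ra were given 50 mg/kg ip in 10% DMSO–saline from day 5 post-infection, 5 days/week, over 25 treatment days. They were monitored for weight loss and behavioural changes and examined by gross necropsy after euthanasia.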

Series [15] deals with Mycobacterium tuberculosis. Nature of the series: Antitubercular activity against Mycobacterium tuberculosis H37Ra at 100 ug/ml after 6 days by microplate alamar blue assay. In kind it is functional. To be noted: 144 h. Summed up: as §3
In series [16] the test system is Mycobacterium tuberculosis. Nature of the series: Antitubercular activity against Mycobacterium tuberculosis H37Ra infected in BALB/c mouse assessed as reduction of CFU counts in lungs at 50 mg/kg, ip administered 5 days after infection for 25 days measured after 3 days last dose. In kind it is functional, organism-based. Further details: dose 50 mg/kg. Summed up: as §2

Series [17] has as its system Mycobacterium tuberculosis. Put plainly: Antitubercular activity against Mycobacterium tuberculosis H37Ra at 2.5 to 5 ug/ml after 6 days by microplate alamar blue assay. In kind it is functional. Summed up: as §3
For series [18], the system named is Mycobacterium tuberculosis. Put plainly: Antitubercular activity against Mycobacterium tuberculosis H37Ra after 6 days by microplate alamar blue assay. In kind it is functional. The note with it: 144 h. Put shortly: as §3
The subject of series [19] is Staphylococcus epidermidis. Put plainly: Antibacterial activity against Staphylococcus epidermidis at 100 ug/ml after 16 to 20 hrs by broth microdilution method. In kind it is functional, organism-based.
Series [20] concerns Listeria monocytogenes. Nature of the series: Antibacterial activity against Listeria monocytogenes at 100 ug/ml after 16 to 20 hrs by broth microdilution method. In kind it is functional, organism-based.
The nature of series [21]: Cytotoxicity against human HuH7 cells assessed as cell viability after 2 days by XTT assay. The note with it: huh-7, 48 h. In kind it is cell-based, Huh-7. Put shortly: as §4

≈ marks a conversion by molar mass, not a printed value. Calls of active or inactive are those of the source. The calls are words filed in the database; no cut-off is given here.

The values that follow come from ChEMBL document CHEMBL1212938, “Inhibition of mycobacterial replication by pyrimidines possessing various C-5 functionalities and related 2'-deoxynucleoside analogues using in vitro and in vivo models” (J Med Chem, 2010).

On to `CCCCCC#Cc1c[nH]c(=O)[nH]c1=O`, for which the result with Streptococcus pneumoniae, with Escherichia coli, in the series with Pseudomonas aeruginosa, in the series on Bacillus subtilis, in the series on Proteus vulgaris and with Salmonella typhimurium was inactive. Besides, the MIC90 (commonly an inhibitory concentration at the 90% level, which refers to growth in some studies and to a panel of isolates in others) in the series on Enterococcus faecalis [1] was 50 µg/mL (≈ 242 µM); with Staphylococcus aureus [2] it was 50 µg/mL (≈ 242 µM); in the series with Streptococcus pyogenes [3], 50 µg/mL (≈ 242 µM); in the series with Listeria monocytogenes [4], 50 µg/mL (≈ 242 µM); in series [5] it was 10 µg/mL (≈ 48.5 µM).
As for `Nc1nc(=O)n([C@H]2C[C@H](O)[C@@H](CO)O2)cc1C#Cc1ccccn1`, the outcome in the series on Streptococcus pneumoniae, in the series with Staphylococcus aureus [9], in the series with Escherichia coli, in the series with Pseudomonas aeruginosa, with Streptococcus pyogenes [10] and with Bacillus subtilis was inactive. Besides, the result (in the series on Enterococcus faecalis [14]; in the series with Proteus vulgaris; with Salmonella typhimurium; in series [19]; in the series on Listeria monocytogenes [20]) was inactive. The outcome in [6], in series [13] and in series [16] was Active. In addition, the Activity result (in [7]; in series [12]; with Mus musculus; in [21]) was “Non-toxic” in each case. For the same molecule, the inhibition (usually the relative decrease from the control value, in per cent) at 50 µg/mL in series [8] was found to be 90%. Moreover, in series [11], the inhibition at 10 µg/mL amounted to 70%. In series [15], this molecule came in with an inhibition at 100 µg/mL of 90%. Moreover, the “inhibition (INH)” value in series [17] was 50%. Also, the MIC50 (in general, an inhibitory concentration at the 50% level, which refers to growth in some studies and to a panel of isolates in others) in series [18] stood at 2.5 µg/mL (≈ 7.61 µM).
